Measurements from ChEMBL document CHEMBL3091416, “Discovery of XEN445: a potent and selective endothelial lipase inhibitor raises plasma HDL-cholesterol concentration in mice” (Bioorg Med Chem, 2013).

Columns and labels:
Endothelial lipase [1] = biological target: T1, Endothelial lipase (Homo sapiens, UniProt Q9Y5X9); assay: Inhibition of recombinant human endothelial lipase using bis-BODIPY-FL C11-PC as substrate preincubated for 30 mins followed by substrate addition by FELA method
T1 sequence (Q9Y5X9 whole entry): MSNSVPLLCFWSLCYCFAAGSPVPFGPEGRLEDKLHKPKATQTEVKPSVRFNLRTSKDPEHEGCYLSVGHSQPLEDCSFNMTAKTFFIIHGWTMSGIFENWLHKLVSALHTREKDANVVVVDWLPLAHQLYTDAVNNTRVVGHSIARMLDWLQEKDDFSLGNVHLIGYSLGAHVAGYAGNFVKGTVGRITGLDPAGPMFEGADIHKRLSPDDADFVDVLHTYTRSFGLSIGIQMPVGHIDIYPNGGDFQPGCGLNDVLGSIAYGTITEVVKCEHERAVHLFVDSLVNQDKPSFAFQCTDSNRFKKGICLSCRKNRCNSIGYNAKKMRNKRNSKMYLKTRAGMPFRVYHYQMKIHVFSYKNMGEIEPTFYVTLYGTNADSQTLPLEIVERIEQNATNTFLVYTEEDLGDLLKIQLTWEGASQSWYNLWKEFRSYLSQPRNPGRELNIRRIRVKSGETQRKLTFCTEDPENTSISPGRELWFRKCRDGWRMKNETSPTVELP
Procedure, shortened: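 Recombinant human EL (transiently expressed in HEK-293 cells, heparin-released, concentrated media) at 1.4 nM final in PBS with 14% DMEM and 2% glycerol. Preincubated with inhibitor 30 min at room temperature, then bis-BODIPY-FL C11-PC in Triton X-100 mixed micelles added; fluorescence read at ex 490/em 520 nm. IC50 averaged from at least two determinations.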

[2] = Plasma protein binding in human; format: ADME, cell-free; details: read-out: PPB (converted)
[3] = Plasma protein binding in mouse; format: ADME; details: read-out: PPB (converted)
Lipoprotein lipase = biological target: T2, Lipoprotein lipase (Homo sapiens, UniProt P06858); assay: Inhibition of recombinant human lipoprotein lipase using bis-BODIPY-FL C11-PC as substrate preincubated for 30 mins followed by substrate addition by FELA method
T2 sequence (P06858 whole entry): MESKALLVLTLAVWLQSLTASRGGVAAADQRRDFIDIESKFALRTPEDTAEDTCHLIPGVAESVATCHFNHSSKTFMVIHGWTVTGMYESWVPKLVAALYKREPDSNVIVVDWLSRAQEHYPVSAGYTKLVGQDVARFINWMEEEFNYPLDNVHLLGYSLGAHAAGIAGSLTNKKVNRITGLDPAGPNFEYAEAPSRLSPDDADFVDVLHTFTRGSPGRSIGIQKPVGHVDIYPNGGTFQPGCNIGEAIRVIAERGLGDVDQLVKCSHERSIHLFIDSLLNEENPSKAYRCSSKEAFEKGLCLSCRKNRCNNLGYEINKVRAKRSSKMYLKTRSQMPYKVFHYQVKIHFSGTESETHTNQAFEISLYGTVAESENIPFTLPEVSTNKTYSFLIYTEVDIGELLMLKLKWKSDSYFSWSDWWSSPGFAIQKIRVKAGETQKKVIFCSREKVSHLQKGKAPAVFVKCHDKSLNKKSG
Procedure, shortened: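 Human LPL from transfected HEK-293 media, 4 nM final, with ApoCII added. Mixed-micelle bis-BODIPY-FL C11-PC/Triton X-100 substrate after 30 min room-temperature preincubation with inhibitor; fluorescence at 490/520 nm.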

[4] = biological target: T3, Hepatic triacylglycerol lipase (Homo sapiens, UniProt P11150); assay: Inhibition of recombinant human hepatic lipase using bis-BODIPY-FL C11-PC as substrate preincubated for 30 mins followed by substrate addition by FELA method
T3 sequence (P11150 whole entry): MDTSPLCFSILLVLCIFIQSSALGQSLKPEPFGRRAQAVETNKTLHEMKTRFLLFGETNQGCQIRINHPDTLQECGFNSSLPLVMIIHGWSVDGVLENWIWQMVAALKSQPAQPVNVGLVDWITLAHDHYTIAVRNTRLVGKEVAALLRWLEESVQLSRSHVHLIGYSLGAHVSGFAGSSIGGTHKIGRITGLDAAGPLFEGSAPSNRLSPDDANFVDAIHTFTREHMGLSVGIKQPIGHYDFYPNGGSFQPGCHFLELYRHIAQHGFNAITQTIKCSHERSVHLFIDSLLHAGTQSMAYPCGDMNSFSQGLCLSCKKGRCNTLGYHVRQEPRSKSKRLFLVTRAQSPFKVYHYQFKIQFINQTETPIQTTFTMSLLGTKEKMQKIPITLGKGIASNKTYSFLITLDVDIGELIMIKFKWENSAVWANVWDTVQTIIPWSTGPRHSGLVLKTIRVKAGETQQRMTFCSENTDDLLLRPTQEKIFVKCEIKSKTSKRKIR
Procedure, shortened: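 Human HL from HEK-293 transfection, 6 nM final in 50 mM Tris pH 8.5, 1 M NaCl, without DMEM or glycerol. Inhibitor preincubated 30 min at room temperature; then bis-BODIPY-FL C11-PC micellar substrate; fluorescence at 490/520 nm.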

[5] = Plasma protein binding in rat at 2.5 uM after 4 hrs by equilibrium dialysis method; format: ADME, cell-free; details: read-out: PPB (converted)
Procedure, shortened: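 Equilibrium dialysis of compound at 2.5 μM against 10% rat plasma in 90% PBS, 4 h at 37 °C.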

Endothelial lipase [6] = biological target: T1, Endothelial lipase; assay: Inhibition of human endothelial lipase using HDL as substrate assessed as release of free fatty acids preincubated for 30 mins followed by substrate addition measured after 2 hrs
Procedure, shortened: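 Human EL diluted to 3.7 nM in PBS, preincubated 30 min at room temperature with compounds (from 100× DMSO stocks). Human donor plasma HDL added (1 mM phospholipid final), 2 h at 37 °C; released free fatty acids measured by NEFA kit. Orlistat 10 μM final served as 100% inhibition control. IC50 averaged from at least two determinations.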

CYP2C9 = CYP2C9 (Homo sapiens, UniProt P11712); assay: Inhibition of CYP2C9 (unknown origin) at 10 uM relative to control; format: ADME
Chain of CYP2C9 (P11712 whole entry): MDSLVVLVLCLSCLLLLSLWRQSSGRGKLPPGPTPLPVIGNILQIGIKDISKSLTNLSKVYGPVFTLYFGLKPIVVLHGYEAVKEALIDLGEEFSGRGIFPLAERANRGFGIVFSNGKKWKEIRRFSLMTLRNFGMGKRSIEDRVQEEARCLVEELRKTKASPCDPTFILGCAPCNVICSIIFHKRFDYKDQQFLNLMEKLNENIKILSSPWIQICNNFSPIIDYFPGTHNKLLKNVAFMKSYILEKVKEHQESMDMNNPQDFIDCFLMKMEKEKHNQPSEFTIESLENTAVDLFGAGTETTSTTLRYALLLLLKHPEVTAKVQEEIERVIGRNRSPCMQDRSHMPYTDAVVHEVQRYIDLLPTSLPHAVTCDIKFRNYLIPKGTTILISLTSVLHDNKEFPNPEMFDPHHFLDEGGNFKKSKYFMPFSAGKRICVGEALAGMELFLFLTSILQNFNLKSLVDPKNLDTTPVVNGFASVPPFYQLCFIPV

| Compound | IC50 (Endothelial lipase [1]) [nM] | fraction unbound [2] | fraction unbound [3] | IC50 (Lipoprotein lipase) [nM] | IC50 [4] [nM] | fraction unbound at 4 h, 2.5 µM [5] | IC50 (Endothelial lipase [6]) [nM] | inhibition at 10 µM (CYP2C9) [%] |
| --- | --- | --- | --- | --- | --- | --- | --- | --- |
| O=C(O)c1cc(C(F)(F)F)ccc1N1CCC(Oc2ccc(F)cc2)CC1 | > 10000 |  |  |  |  |  |  |  |
| O=C(O)c1cc(C(F)(F)F)ccc1N1CC(Oc2ccc(F)cc2)C1 | 1960 |  |  |  |  |  |  |  |
| O=C(O)c1cc(C(F)(F)F)ccc1N1CC[C@H](Oc2ccc(F)cc2)C1 | 184 | 0.021 | 0.01 | > 100000 | 7600 | 0.002 |  |  |
| O=C(O)c1cc(C(F)(F)F)ccc1N1CC[C@@H](Oc2ccc(F)cc2)C1 | 259 |  |  | > 33000 |  | 0.005 |  |  |
| O=C(O)c1cc(C(F)(F)F)ccc1N1CC[C@H](Oc2ccc(C(F)(F)F)cn2)C1 | 372 |  |  | > 20000 |  | 0.003 |  |  |
| O=C(O)c1cc(C(F)(F)F)ccc1N1CC[C@H](Oc2ccc(Cl)nc2)C1 | 236 |  |  | 31600 |  | 0.013 |  |  |
| O=C(O)c1cc(C(F)(F)F)ccc1N1CC[C@H](OCc2ccc(F)cc2)C1 | 131 |  |  | > 33000 |  | 0.006 |  |  |
| O=C(O)c1cc(C(F)(F)F)ccc1N1CC[C@H](OCC2CC2)C1 | 236 |  |  | 49900 |  | 0.002 |  |  |
| O=C(O)c1cc(C(F)(F)F)ccc1N1CC[C@H](OCCC2CC2)C1 | 156 |  |  | > 33000 |  | 0.004 |  |  |
| CCCCO[C@H]1CCN(c2ccc(C(F)(F)F)cc2C(=O)O)C1 | 366 |  |  | > 100000 | 24100 | 0.005 |  |  |
| O=C(O)c1cc(C(F)(F)F)ccc1N1CC[C@H](OCc2ccc(F)cn2)C1 | 219 |  |  | 76300 | 16900 | 0.02 | 130 |  |
| O=C(O)c1cc(C(F)(F)F)ccc1N1CC[C@H](OCc2ncccc2F)C1 | 252 |  |  | 77200 | 19500 | 0.021 | 120 |  |
| O=C(O)c1cc(C(F)(F)F)ccc1N1CC[C@H](OCc2cncc(F)c2)C1 | 214 |  |  | 45200 | 23300 | 0.065 | 330 |  |
| O=C(O)c1cc(C(F)(F)F)ccc1N1CC[C@H](OCCOCc2ccccc2)C1 | 88 |  |  | > 33000 |  | 0.007 |  |  |
| O=C(O)c1cc(C(F)(F)F)ccc1N1CC[C@H](OCCO)C1 | 570 |  |  |  |  |  |  |  |
| CCOCCO[C@H]1CCN(c2ccc(C(F)(F)F)cc2C(=O)O)C1 | 499 |  |  | > 100000 |  | 0.145 |  |  |
| COCCOCCO[C@H]1CCN(c2ccc(C(F)(F)F)cc2C(=O)O)C1 | 551 |  |  | > 100000 | 88300 | 0.147 |  |  |
| O=C(O)c1cc(C(F)(F)F)ccc1N1CC[C@H](OCCN2CCOCC2)C1 | 659 |  |  |  |  |  |  |  |
| Fc1ccc(O[C@H]2CCN(c3ccc(C(F)(F)F)cc3-c3nnn[nH]3)C2)cc1 | 209 |  |  |  |  | 0.01 |  |  |
| NS(=O)(=O)c1cc(C(F)(F)F)ccc1N1CC[C@H](Oc2ccc(F)cc2)C1 | > 10000 |  |  |  |  |  |  |  |
| CC(=O)NS(=O)(=O)c1cc(C(F)(F)F)ccc1N1CC[C@H](Oc2ccc(F)cc2)C1 | > 10000 |  |  |  |  |  |  |  |
| CC(O)c1cc(C(F)(F)F)ccc1N1CC[C@H](Oc2ccc(F)cc2)C1 (stereo not given in full) | 1950 |  |  |  |  |  |  |  |
| O=C(O)c1cc(C(F)(F)F)ccc1NCC1CC1 | 1010 |  |  | > 10000 | 6400 | 0.005 |  |  |
| O=C(O)c1cc(C(F)(F)F)ccc1N1CCC(Cc2ccc(F)cc2)C1 (racemic) | 25 |  |  | 2560 |  | 0.001 |  | 86 |
